Results reported in ChEMBL document CHEMBL1124792, “Synthesis and structure-activity relationships of 5-substituted 6,8-difluoroquinolones, including sparfloxacin, a new quinolone antibacterial agent with improved potency” (1990).
Values after ≈ are worked out from the molar mass of the structure shown.

Key:
Assay type in all cases: functional
[1] = tested on: Pseudomonas aeruginosa; assay: In vitro antibacterial activity against Pseudomonas aeruginosa 12
Procedure, shortened: (§1)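 Two-fold agar dilution MIC on Mueller-Hinton agar (pH 7.4), following the Japan Society of Chemotherapy MIC Committee method. Inoculum was about 10⁶ CFU, and growth was read after 20 h at 37 °C. MIC is reported in µg/mL.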

[2] = tested on: Staphylococcus aureus; assay: In vitro antibacterial activity against Staphylococcus aureus 209P JC-1; procedure, shortened: as §1
[3] = tested on: Escherichia coli; assay: In vitro antibacterial activity against Escherichia coli NIHJ JC-2; procedure, shortened: as §1
[4] = tested on: Pseudomonas aeruginosa; assay: In vitro antibacterial activity against Pseudomonas aeruginosa IFO 3445; procedure, shortened: as §1
[5] = organism: Mus musculus; assay: Oral efficacy against Pseudomonas aeruginosa 12 on Systemic Infections in Mice
Procedure, shortened: (§2)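 Groups of at least 10 male Std-ddY mice (20 ± 2 g) were infected ip, with S. pyogenes A65 at 3×10^7 cells or P. aeruginosa 12 at 4×10^3 cells. Compounds were suspended in 0.2% sodium carboxymethylcellulose and given orally at 0 and 6 h postinfection. The result is reported as ED50 in mg/kg.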

[6] = tested on: Enterococcus faecalis; assay: In vitro antibacterial activity against Streptococcus faecalis 2473; procedure, shortened: as §1
[7] = tested on: Serratia marcescens; assay: In vitro antibacterial activity against Serratia marcescence S-9; procedure, shortened: as §1
[8] = tested on: Enterobacter cloacae; assay: In vitro antibacterial activity against Enterobacter cloacae 963
[9] = tested on: Staphylococcus epidermidis; assay: In vitro antibacterial activity against […] 8; procedure, shortened: as §1
[10] = tested on: Escherichia coli; assay: In vitro antibacterial activity against Escherichia coli P-5101; procedure, shortened: as §1
[11] = tested on: Klebsiella pneumoniae; assay: In vitro antibacterial activity against Klebsiella pneumoniae 13; procedure, shortened: as §1
[12] = tested on: Streptococcus pyogenes; assay: In vitro antibacterial activity against Streptococcus pyogenes A65; procedure, shortened: as §1
[13] = tested on: Moraxella bovis; assay: In vitro antibacterial activity against glucose nonfermenter Moraxella bovis P-7101; procedure, shortened: as §1
[14] = tested on: Staphylococcus aureus; assay: In vitro antibacterial activity against Staphylococcus aureus 50774; procedure, shortened: as §1
[15] = tested on: Serratia marcescens; assay: In vitro antibacterial activity against Serratia marcescens S-9
Procedure, shortened: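 MIC (µg/mL) by 2-fold agar dilution on Mueller-Hinton agar (pH 7.4), following the Japan Society of Chemotherapy MIC Committee method. Inoculum of about 10⁶ CFU. Growth was read after 20 h at 37 °C.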

[16] = organism: Mus musculus; assay: Oral efficacy against Streptococcus pyogenes A65 on Systemic Infections in Mice; procedure, shortened: as §2

| Compound | MIC [1] [mg/L] | MIC [2] [mg/L] | MIC [3] [mg/L] | MIC [4] [mg/L] | ED50 [5] [mg/kg] | MIC [6] [mg/L] | MIC [7] [mg/L] | MIC [8] [mg/L] | MIC [9] [mg/L] | MIC [10] [mg/L] | MIC [11] [mg/L] | MIC [12] [mg/L] | MIC [13] [mg/L] | MIC [14] [mg/L] | MIC [15] [mg/L] | ED50 [16] [mg/kg] |
| --- | --- | --- | --- | --- | --- | --- | --- | --- | --- | --- | --- | --- | --- | --- | --- | --- |
| CNc1c(F)c(N2CCN(C)CC2)c(F)c2c1c(=O)c(C(=O)O)cn2C1CC1 | 1.56 (≈ 3.98 µM) | 0.78 (≈ 1.99 µM) | 0.1 (≈ 0.255 µM) |  |  |  |  |  |  |  |  |  |  |  |  |  |
| CN1CCN(c2c(F)c(NCCO)c3c(=O)c(C(=O)O)cn(C4CC4)c3c2F)CC1 | 0.78 (≈ 1.85 µM) | 0.39 (≈ 0.923 µM) | 0.05 (≈ 0.118 µM) |  |  |  |  |  |  |  |  |  |  |  |  |  |
| CN1CCN(c2c(F)c(O)c3c(=O)c(C(=O)O)cn(C4CC4)c3c2F)CC1 | 0.78 (≈ 2.06 µM) | 0.2 (≈ 0.527 µM) | 0.05 (≈ 0.132 µM) |  |  |  |  |  |  |  |  |  |  |  |  |  |
| COc1ccc(CSc2c(F)c(N3CCN(C)CC3)c(F)c3c2c(=O)c(C(=O)O)cn3C2CC2)cc1 | > 100 | 100 (≈ 194 µM) | 12.5 (≈ 24.2 µM) |  |  |  |  |  |  |  |  |  |  |  |  |  |
| CC1CN(c2c(F)c(N)c3c(=O)c(C(=O)O)cn(C4CC4)c3c2F)CCN1C (centres undefined) | 0.39 (≈ 0.994 µM) | 0.05 (≈ 0.127 µM) | 0.0063 (≈ 0.0161 µM) |  |  |  |  |  |  |  |  |  |  |  |  |  |
| COc1c(F)c(N2CCN(C)CC2)c(F)c2c1c(=O)c(C(=O)O)cn2C1CC1 | 12.5 (≈ 31.8 µM) | 25 (≈ 63.6 µM) | 0.2 (≈ 0.508 µM) |  |  |  |  |  |  |  |  |  |  |  |  |  |
| CN(C)CC1CN(c2c(F)c(N)c3c(=O)c(C(=O)O)cn(C4CC4)c3c2F)CCN1 (centres undefined) | 1.56 (≈ 3.7 µM) | 0.05 (≈ 0.119 µM) | 0.1 (≈ 0.237 µM) |  |  |  |  |  |  |  |  |  |  |  |  |  |
| C[C@@H]1CN(c2c(F)c(O)c3c(=O)c(C(=O)O)cn(C4CC4)c3c2F)C[C@H](C)N1 | 0.78 (≈ 1.98 µM) | 0.2 (≈ 0.508 µM) | 0.025 (≈ 0.0636 µM) |  |  |  |  |  |  |  |  |  |  |  |  |  |
| CN1CCN(c2c(F)c(Br)c3c(=O)c(C(=O)O)cn(C4CC4)c3c2F)CC1 | 0.78 (≈ 1.76 µM) | 0.39 (≈ 0.882 µM) | 0.05 (≈ 0.113 µM) |  |  |  |  |  |  |  |  |  |  |  |  |  |
| Nc1c(F)c(N2CCNC(CO)C2)c(F)c2c1c(=O)c(C(=O)O)cn2C1CC1 (centres undefined) | 0.2 (≈ 0.507 µM) | 0.05 (≈ 0.127 µM) | 0.025 (≈ 0.0634 µM) |  |  |  |  |  |  |  |  |  |  |  |  |  |
| C[C@@H]1CN(c2c(F)c(Cl)c3c(=O)c(C(=O)O)cn(C4CC4)c3c2F)C[C@H](C)N1 | 0.78 (≈ 1.89 µM) | 0.2 (≈ 0.486 µM) | 0.025 (≈ 0.0607 µM) |  |  |  |  |  |  |  |  |  |  |  |  |  |
| CC1CN(c2c(F)c(Cl)c3c(=O)c(C(=O)O)cn(C4CC4)c3c2F)CCN1 (centres undefined) | 0.39 (≈ 0.98 µM) | 0.1 (≈ 0.251 µM) | 0.0125 (≈ 0.0314 µM) | 0.78 (≈ 1.96 µM) | 1.65 | 0.78 (≈ 1.96 µM) | 0.2 (≈ 0.503 µM) | 0.05 (≈ 0.126 µM) | 0.1 (≈ 0.251 µM) | 0.0125 (≈ 0.0314 µM) | 0.05 (≈ 0.126 µM) | 0.78 (≈ 1.96 µM) | 1.56 (≈ 3.92 µM) | 0.1 (≈ 0.251 µM) |  |  |
| CC1CNCCN1c1c(F)c(N)c2c(=O)c(C(=O)O)cn(C3CC3)c2c1F (centres undefined) | 0.78 (≈ 2.06 µM) | 0.2 (≈ 0.529 µM) | 0.05 (≈ 0.132 µM) |  |  |  |  |  |  |  |  |  |  |  |  |  |
| CN1CCN(c2c(F)c(-n3cccc3)c3c(=O)c(C(=O)O)cn(C4CC4)c3c2F)CC1 | 12.5 (≈ 29.2 µM) | 3.13 (≈ 7.31 µM) | 0.39 (≈ 0.91 µM) |  |  |  |  |  |  |  |  |  |  |  |  |  |
| CN1CCN(c2c(F)c(N)c3c(=O)c(C(=O)O)cn(C4CC4)c3c2F)CC1 | 0.2 (≈ 0.529 µM) | 0.1 (≈ 0.264 µM) | 0.0125 (≈ 0.033 µM) | 1.56 (≈ 4.12 µM) | 2.18 | 0.78 (≈ 2.06 µM) |  | 0.025 (≈ 0.0661 µM) | 0.05 (≈ 0.132 µM) | 0.0125 (≈ 0.033 µM) | 0.05 (≈ 0.132 µM) | 0.39 (≈ 1.03 µM) | 0.39 (≈ 1.03 µM) | 0.05 (≈ 0.132 µM) | 0.1 (≈ 0.264 µM) | 22.9 |
| CN1CCN(c2c(F)cc3c(=O)c(C(=O)O)cn(C4CC4)c3c2F)CC1 | 0.39 (≈ 1.07 µM) | 0.2 (≈ 0.55 µM) | 0.025 (≈ 0.0688 µM) | 0.78 (≈ 2.15 µM) | 2.18 | 0.78 (≈ 2.15 µM) |  | 0.05 (≈ 0.138 µM) | 0.1 (≈ 0.275 µM) | 0.0125 (≈ 0.0344 µM) | 0.05 (≈ 0.138 µM) | 0.39 (≈ 1.07 µM) | 0.78 (≈ 2.15 µM) | 0.1 (≈ 0.275 µM) | 0.1 (≈ 0.275 µM) | 8.84 |
| C[C@@H]1NCCN(c2c(F)c(N)c3c(=O)c(C(=O)O)cn(C4CC4)c3c2F)[C@@H]1C (relative stereo) | 0.78 (≈ 1.99 µM) | 0.025 (≈ 0.0637 µM) | 0.0125 (≈ 0.0319 µM) |  |  |  |  |  |  |  |  |  |  |  |  |  |
| O=C(O)c1cn(C2CC2)c2cc(N3CCNCC3)c(F)cc2c1=O [CIPROFLOXACIN] |  | 0.1 (≈ 0.302 µM) |  | 0.2 (≈ 0.604 µM) | 2.78 | 1.56 (≈ 4.71 µM) |  |  | 0.1 (≈ 0.302 µM) | 0.0063 (≈ 0.019 µM) | 0.025 (≈ 0.0754 µM) | 0.2 (≈ 0.604 µM) | 3.13 (≈ 9.45 µM) | 0.2 (≈ 0.604 µM) | 0.05 (≈ 0.151 µM) | 23.9 |
| CC1COc2c(N3CCN(C)CC3)c(F)cc3c(=O)c(C(=O)O)cn1c23 (centres undefined) [OFLOXACIN] |  | 0.78 (≈ 2.16 µM) |  | 1.56 (≈ 4.32 µM) | 6.62 | 1.56 (≈ 4.32 µM) |  | 0.1 (≈ 0.277 µM) | 0.2 (≈ 0.553 µM) | 0.05 (≈ 0.138 µM) | 0.1 (≈ 0.277 µM) | 0.39 (≈ 1.08 µM) | 1.56 (≈ 4.32 µM) | 0.2 (≈ 0.553 µM) | 0.2 (≈ 0.553 µM) | 10.8 |
| C[C@@H]1CN(c2c(F)c(F)c3c(=O)c(C(=O)O)cn(C4CC4)c3c2F)C[C@H](C)N1 [ORBIFLOXACIN] | 1.56 (≈ 3.95 µM) | 0.39 (≈ 0.986 µM) | 0.05 (≈ 0.126 µM) |  |  |  |  |  |  |  |  |  |  |  |  |  |
